The species named for the test is Sus scrofa. Kind of test: Inhibition of ADAMTS5 in pig articular cartilage assessed as inhibition of IL1alpha-induced aggrecan cleavage at 10 uM after 24 hrs by Western blot analysis. A digest of the protocol:
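Pieces of porcine metacarpophalangeal articular cartilage from 3–9-month-old pigs were cultured in serum-free DMEM ± IL-1α (10 ng/mL) with inhibitor at 1 or 10 μM or GM6001 at 100 μM for 24 h, three pieces per treatment. Conditioned media were deglycosylated with chondroitinase ABC and keratanase, acetone-precipitated, run on 6% SDS-PAGE and Western blotted with an anti-ARGSV aggrecanase-neoepitope antibody.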

Calls of active or inactive are those of the source. No cut-off for these calls is given here.

Data on 1 compound can be found in ChEMBL document CHEMBL2331231, “Arylsulfonamide inhibitors of aggrecanases as potential therapeutic agents for osteoarthritis: synthesis and biological evaluation” (Eur J Med Chem, 2013).

`O=C(CNS(=O)(=O)c1ccc(OCc2ccc(F)cc2Cl)cc1)NO`: the inhibition entry was “Active”.
